From PubChem
M5 ag – agonists of human muscarinic M5 receptor (CHRM5); 0.19% of 360,000 active; P08912; CHO-K1 hM5 cells, Fluo-8 calcium fluorescence; 0% DMSO wells, 100% maximal acetylcholine response; AID 624037; activation, % at 3 µM;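 active = activation above the run's mean over test compounds plus 3 SD, cut at about 23% in these data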;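 note: signal is peak over basal fluorescence ratio across the kinetic read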
CHRM4 agonist – agonists of human muscarinic M4 receptor (CHRM4). 0.14% of 360,000 active. CHO-K1 hM4/Gqi5, Fluo-8 calcium fluorescence; vehicle 0%, full acetylcholine response 100%. activation, % at 3 µM. AID 624127. P08173;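 active = activation above the run mean over all test wells plus 3 SD, cut at about 32% in these data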;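 note: peak over basal fluorescence ratio per well then scaled between controls; 0% = DMSO wells and 100% = acetylcholine at EC100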
Target sequence (P08173 whole entry, looked up): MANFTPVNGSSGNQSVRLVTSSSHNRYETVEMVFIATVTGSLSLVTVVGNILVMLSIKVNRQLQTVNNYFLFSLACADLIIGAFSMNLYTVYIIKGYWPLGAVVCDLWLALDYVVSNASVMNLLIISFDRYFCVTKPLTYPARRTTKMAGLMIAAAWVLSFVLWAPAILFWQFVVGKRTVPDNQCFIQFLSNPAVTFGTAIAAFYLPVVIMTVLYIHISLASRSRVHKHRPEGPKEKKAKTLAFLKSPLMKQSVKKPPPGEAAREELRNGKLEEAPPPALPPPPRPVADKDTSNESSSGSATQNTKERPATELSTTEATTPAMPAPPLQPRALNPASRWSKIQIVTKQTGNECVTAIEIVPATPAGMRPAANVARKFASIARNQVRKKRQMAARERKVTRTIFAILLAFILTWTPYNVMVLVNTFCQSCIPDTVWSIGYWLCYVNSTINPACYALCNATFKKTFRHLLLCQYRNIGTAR
M5 PAM – positive allosteric modulators of human muscarinic M5 receptor. P08912. CHO-K1 hM5, Fluo-8 calcium, ACh EC20 PAM; 0% = ACh EC20, 100% = ACh EC100. activation, % at 3 µM. 0.3% of 360,000 active. AID 624038;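 active = activation above the run cutoff, the mean activation of all test compounds plus 3 SD, cut at about 18% in these data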
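Assay system: CHO-K1 hM5 cells. Also added: acetylcholine at EC20 concentration, added after compound. Dosing: 3 µM, single dose. Times: compound preincubation 140 s before EC20 acetylcholine addition. Signal: Fluo-8 calcium fluorescence. Measure: % activation relative to EC20 and EC100 ACh responses. Repeats: singlicate, one well per test compound.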
CHRM4 antagonist – CHRM4 antagonism in calcium assay. 0.73% of 360,000 active. inhibition, % at 3 µM. CHO-hM4 cells, ACh EC80, Fluo-8 calcium fluorescence. AID 624125. P08173;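 active = inhibition above its plate's cutoff, the mean inhibition of sample wells plus 3 SD, cut at about 27% in these data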;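 note: 0% = acetylcholine EC80 with DMSO and 100% = DMSO without agonist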
CHRM5 antagonist – antagonists of human muscarinic M5 receptor (CHRM5) | P08912 | inhibition, % at 3 µM | CHO-hM5 cells, Fluo-8 calcium fluorescence, ACh EC80 | AID 624040 | 0.59% of 360,000 active;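 active = inhibition above a per-plate cutoff, the mean of that plate's test compounds plus 3 SD, cut at about 27% in these data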;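 note: 0% = acetylcholine EC80 with DMSO and 100% = DMSO without agonist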
CHRM4 PAM – positive allosteric modulators of human muscarinic M4 receptor | CHO-K1 hM4/Gqi5, Fluo-8 calcium fluorescence, ACh EC20; 0% = ACh EC20, 100% = maximal ACh | activation, % at 3 µM | 0.4% of 360,000 active | AID 624126;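 active = activation above its plate's cutoff, the mean activation of sample wells plus 3 SD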
Numbers without * were called inactive; ! = a repeat was not active. The list is not random: actives were taken first. Their share in the collection is about 1.8%.

Cc1ccc(-c2nc3ccccc3n2C(C(=O)NC(C)(C)C)C2CC2)cc1 (configuration not stated) was read as M5 ag 0, CHRM4 agonist 3, M5 PAM 0, CHRM4 antagonist -3, CHRM5 antagonist 1 and CHRM4 PAM 2.
For COC(=O)c1ccccc1S(=O)(=O)N1CCC(C(=O)NCC2CCCO2)CC1 (configuration not stated) the results were M5 ag 2, CHRM4 agonist 1, M5 PAM 8, CHRM4 antagonist 3, CHRM5 antagonist 3 and CHRM4 PAM -2.
`COc1cc(/C=C2\SC(=S)N(C(C(=O)O)c3ccccc3)C2=O)ccc1O` (configuration not stated) gave M5 ag 40*, CHRM4 agonist 40*, M5 PAM -20, CHRM4 antagonist 22, CHRM5 antagonist 27* and CHRM4 PAM -21.
CCC(=O)OCCNc1cc(Sc2nc3ccccc3[nH]2)c2nonc2c1[N+](=O)[O-] was read as M5 ag -2, CHRM4 agonist 3, M5 PAM -7, CHRM4 antagonist 54*, CHRM5 antagonist 22 and CHRM4 PAM -10.
COc1ccccc1N1C(=O)C2C3C=CC(CC3)C2C1=O (configuration not stated) was read as M5 ag -4, CHRM4 agonist 0, M5 PAM -2, CHRM4 antagonist -13, CHRM5 antagonist 5 and CHRM4 PAM -1.
`CC(O)[C@H]1CNC(=O)C(=O)N1CCc1cc(C(F)(F)F)cc(C(F)(F)F)c1` (some centres not stated) gave M5 ag -5, CHRM4 agonist 1, M5 PAM -17, CHRM4 antagonist -2, CHRM5 antagonist 42* and CHRM4 PAM 3.
CCOC(=O)/C(=C/C=C1\Sc2cc(OCC)c(OCC)cc2N1CC)C(C)=O was read as M5 ag 147*, CHRM4 agonist 18, M5 PAM -23, CHRM4 antagonist 12, CHRM5 antagonist 36* and CHRM4 PAM -9.
Screening CCOC(CNC(=O)CN1C(=O)COc2ccc(S(=O)(=O)N3CCOCC3)cc21)OCC returned M5 ag -1, CHRM4 agonist 0, M5 PAM 5, CHRM4 antagonist -16, CHRM5 antagonist -3 and CHRM4 PAM 8.
Screening Cc1ccc(OCCN2C(=O)C(=O)c3cc(C)ccc32)cc1 returned M5 ag 23, CHRM4 agonist 0, M5 PAM 5, CHRM4 antagonist -9, CHRM5 antagonist -3 and CHRM4 PAM -8.
CC1CCN(S(=O)(=O)c2ccc(NC(=O)c3ccncc3)cc2)CC1 was read as M5 ag 2, CHRM4 agonist 11, M5 PAM -4, CHRM4 antagonist -2, CHRM5 antagonist -4 and CHRM4 PAM -11.
Cc1noc(C)c1COc1ccc(C(=O)Nc2cccnc2)cc1 was read as M5 ag -17, CHRM4 agonist 1, M5 PAM -7, CHRM4 antagonist 32*, CHRM5 antagonist 10 and CHRM4 PAM -22.
For O=C(O)CN1C(=O)CSc2ccccc21 the results were M5 ag -1, CHRM4 agonist 1, M5 PAM 1, CHRM4 antagonist -2, CHRM5 antagonist 7 and CHRM4 PAM 7.
C[N+](C)(C)CC/C=C1/c2ccccc2CSc2ccccc21 was read as M5 ag -12, CHRM4 agonist 0, M5 PAM -26, CHRM4 antagonist 96*, CHRM5 antagonist 99* and CHRM4 PAM -18.
For CC1(c2ccc([N+](=O)[O-])cc2)NC(=O)N(CC(=O)c2ccc3c(c2)OCO3)C1=O (configuration not stated) the results were M5 ag 36*, CHRM4 agonist 33*, M5 PAM -15, CHRM4 antagonist -7, CHRM5 antagonist 6 and CHRM4 PAM -6.
CCCNC(=O)Cn1c(=O)/c(=C\c2ccc(-c3ccc([N+](=O)[O-])cc3)o2)s/c1=C\C(=O)C(C)(C)C was read as M5 ag 25*, CHRM4 agonist 31, M5 PAM -7, CHRM4 antagonist 18, CHRM5 antagonist 27 and CHRM4 PAM -4.
